Laboratory results from paper PMC3055594 (Glycobiology, 2010).
Where two headings read alike, the source gives them in different places.

How the values were obtained:
Mt-PrsA [1] = biological target: T1, Mt-PrsA (Mycobacterium tuberculosis, UniProt P9WKE3); experiment: Intrinsic tryptophan fluorescence; format: binding
T1 sequence (P9WKE3 1-326): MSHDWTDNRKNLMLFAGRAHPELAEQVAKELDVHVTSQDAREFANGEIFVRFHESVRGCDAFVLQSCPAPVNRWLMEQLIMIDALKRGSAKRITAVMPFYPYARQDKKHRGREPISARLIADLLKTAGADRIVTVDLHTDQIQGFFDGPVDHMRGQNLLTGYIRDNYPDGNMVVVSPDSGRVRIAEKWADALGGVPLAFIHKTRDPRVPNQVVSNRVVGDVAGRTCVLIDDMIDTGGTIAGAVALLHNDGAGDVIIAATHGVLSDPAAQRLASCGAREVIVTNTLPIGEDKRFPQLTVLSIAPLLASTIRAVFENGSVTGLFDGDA
Outline: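 Excitation was at 292 nm; emission spectra were taken at 300–400 nm 5 min after each ligand aliquot. ΔFemission at 335 nm was plotted against [L] and fitted for Kd and Hill n. R5P was titrated with or without 5 mM AMPPNP, and AMPPNP with or without 5 mM R5P.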

Mt-PrsA [2] = biological target: T1, Mt-PrsA; format: biochemical; conditions: 2 mM final concentration, 37°C
Mt-PrsA [3] = biological target: T1, Mt-PrsA; conditions: 5 mM ligand
Outline: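 Recombinant Mt-PrsA was purified by Ni2+-NTA with a 250 mM imidazole step to ~98% purity, then dialyzed into 50 mM KH2PO4 (pH 7.9), 300 mM NaCl, 1 mM DTT. Sedimentation velocity was run with absorbance optics using no ligand or 5 mM R5P, ATP or ADP. The read-out was the molar mass distribution c(M) against apparent molecular weight.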

[4] = system: arabinofuranosyltransferases EmbA, EmbB, EmbC and AftB; format: biochemical, Mycobacterium smegmatis; conditions: EMB 100 µg/mL; ADP 2 mM
Mt-PrsA [5] = biological target: T1, Mt-PrsA; experiment: Continuous enzyme-coupled spectrophotometric assay of Mt-PrsA; format: biochemical
[6] = read-out: Kd (ITF), ligand alone, 70 µM Mt-PrsA

## Nc1ncnc2c1ncn2[C@@H]1O[C@H](COP(=O)(O)OP(=O)(O)O)[C@@H](O)[C@H]1O [ADP]
Mt-PrsA [1]; ligand alone
  Hill coefficient (n) of binding (ITF): 2
Mt-PrsA [1]; [6]
  Kd: 513 µM
Mt-PrsA [2]
  effect on Mt-PrsA activity / p[14C]Rpp formation: strongly inhibited
Mt-PrsA [3]
  effect on oligomeric state of Mt-PrsA, c(M) distribution: shifted toward an increase in the hexameric state
[4]
  effect on AraT-dependent product formation: inhibition of any AraT-dependent product formation
Mt-PrsA [5]; read-out: Ki against increasing [ATP], saturating [R5P], Eq. (6)
  Ki: 522 µM

## Nc1ncnc2c1ncn2C1OC(COP(=O)(O)OP(=O)(O)NP(=O)(O)O)C(O)C1O (stereo not drawn) [AMPPNP, 5'-adenylyl-β,γ-imidodiphosphate]
Mt-PrsA [1]; 5 mM R5P
  Hill coefficient (n) for AMPPNP in the presence of R5P: 5
Mt-PrsA [1]; ligand alone
  Hill coefficient (n) of binding (ITF): ~4
Mt-PrsA [1]; [6]
  Kd: 31 µM
Mt-PrsA [1]; read-out: Kd for AMPPNP in the presence of R5P, 5 mM R5P
  Kd: 28.2 µM

## Nc1ncnc2c1ncn2[C@@H]1O[C@H](COP(=O)(O)OP(=O)(O)OP(=O)(O)O)[C@@H](O)[C@H]1O [ATP]
Mt-PrsA [1]; ligand alone
  Hill coefficient (n) of binding (ITF): ~4
Mt-PrsA [1]; [6]
  Kd: 28.3 µM
Mt-PrsA [3]
  c(M) peak position: ~70,000 Da
  effect on oligomeric state of Mt-PrsA, c(M) distribution: reduction in the intensity of the hexameric species
Mt-PrsA [5]; increasing [ATP], saturating R5P, 50 mM Pi
  apparent Hill coefficient (n), kinetics: 1.68
Mt-PrsA [5]; saturating R5P, 50 mM Pi
  Vmax for ATP: 601 µmol⁻¹ min⁻¹ mg⁻¹
Mt-PrsA [5]; saturating R5P, 50 mM Pi, Eq. (4)
  S0.5 for ATP: 62.65 µM

## [Ca+2].[Cl-].[Cl-] [CaCl2]
Mt-PrsA [2]
  effect on Mt-PrsA activity / p[14C]Rpp formation: loss of Mt-PrsA activity

## CC[C@@H](CO)NCCN[C@@H](CC)CO [EMB, ethambutol]
[4]
  effect on AraT-dependent product formation: loss of the upper band with only the lower band remaining

## O=P(O)(O)O [Pi, inorganic phosphate]
Mt-PrsA [5]
  concentration required for full enzyme activation: 50 mM

## O=C[C@H](O)[C@H](O)[C@H](O)COP(=O)(O)O [R5P, ribose-5-phosphate]
Mt-PrsA [1]; Kd (ITF), ligand alone, 70 µM Mt-PrsA
  Kd: 24.8 µM
Mt-PrsA [1]; apparent Kd for R5P in the presence of AMPPNP, 5 mM AMPPNP
  Kd: 21.4 µM
Mt-PrsA [3]
  effect on oligomeric state of Mt-PrsA, c(M) distribution: no apparent change in the equilibrium or oligomeric state
Mt-PrsA [5]; read-out: Km for R5P, saturating ATP, 50 mM Pi, Eq. (2)
  Km: 8.2 µM
Mt-PrsA [5]; saturating ATP, 50 mM Pi
  Vmax (increasing R5P): 530 µmol⁻¹ min⁻¹ mg⁻¹
